Results pooled from the literature.
Lines come from different studies, so protocols differ.
Cell line: MCF7
Observed: cell growth or viability

SMILES | assay | setting | endpoint | value
COc1ccc(NC(=O)NCc2cn(Cc3ccc(Br)cc3)nn2)cc1 | CCK-8 | 50 µM, 72 h | viability | 89.2%
CC(C)(C)[C@H](N)C(=O)Nc1ccccc1/N=c1\cc(-c2ccc3c(c2)OCO3)oc2ccccc12 | CCK-8 | 1 µM | inhibition | 21.3%
COc1ccc(NC(=O)Nc2ccc(-c3cn(Cc4cccc(Cl)c4)nn3)cc2)cc1 | CCK-8 | 50 µM, 72 h | viability | 98.2%
COc1ccc2/c(=N/c3ccccc3NC(=O)[C@@H](N)C(C)(C)C)cc(-c3ccc4c(c3)OCCO4)oc2c1 | CCK-8 | 1 µM | inhibition | 8.1%
COc1cc(C=NNC(=O)c2nc3ccccc3s2)ccc1O | MTT | 100 µM, 48 h | cell death | 16.6%
O=C(Nc1ccc(Cl)cc1)Nc1cccc(-c2cn(Cc3cccc(Br)c3)nn2)c1 | CCK-8 | 50 µM, 72 h | viability | 72.8%
O=C(Nc1ccc(Cl)cc1)Nc1ccc(-c2cn(Cc3ccc(Br)cc3)nn2)cc1 | CCK-8 | 50 µM, 48 h | viability | 93.7%
COc1ccc2/c(=N/c3ccccc3NC(=O)[C@@H](N)CO)cc(-c3ccc4c(c3)OCCO4)oc2c1 | CCK-8 | 1 µM | inhibition | 8.55%
Cc1ccccc1Cn1cc(-c2cccc(NC(=O)Nc3ccc(F)cc3)c2)nn1 | CCK-8 | 50 µM, 72 h | viability | 58.8%
Cc1n[nH]c2ccc3nc(-c4ccc(C(=O)NCCN(C)C)cc4)c4c(c3c12)CCCCC4 |  | 72 h | GI50 | 5.25 µM
O=C(Nc1ccc(Cl)cc1)Nc1cccc(-c2cn(Cc3ccc(Cl)cc3)nn2)c1 | CCK-8 | 50 µM, 48 h | viability | 104%
COc1ccc(NC(=O)Nc2ccc(-c3cn(Cc4ccc(C)cc4)nn3)cc2)cc1 | CCK-8 | 50 µM, 48 h | viability | 81.1%
O=C(Nc1ccc(Cl)cc1)Nc1cccc(-c2cn(Cc3cccc(Cl)c3)nn2)c1 | CCK-8 | 50 µM, 72 h | viability | 70.5%
COc1ccc2oc(-c3ccc4nc(N)oc4c3)c/c(=N\c3ccccc3NC(=O)CCN)c2c1 | CCK-8 | 1 µM | inhibition | 15%
O=C(Nc1ccc(Cl)cc1)Nc1ccc(-c2cn(Cc3ccc(Cl)cc3)nn2)cc1 | CCK-8 | 50 µM, 48 h | viability | 94.6%
NCCC(=O)Nc1ccccc1/N=c1\cc(-c2ccc3c(c2)OCCO3)oc2cc(F)ccc12 | CCK-8 | 1 µM | inhibition | -1.71%
CC(C)(C)c1cc(NC(=O)Nc2ccc(-c3cn4c(n3)sc3cc(OCCN5CCOCC5)ccc34)cc2)no1 |  | 72 h | GI50 | > 10 µM
O=C(NCc1cn(Cc2ccc(Cl)cc2)nn1)Nc1ccccc1Br | CCK-8 | 50 µM, 72 h | viability | 88.6%
Nc1nc2ccc(-c3c/c(=N\c4ccccc4NC(=O)C4CCNC4)c4ccccc4o3)cc2o1 (centres unmarked) | CCK-8 | 1 µM | inhibition | 11.6%
O=c1[nH]cc(F)c(=O)[nH]1 | MTT | 100 µM, 48 h | cell death | 71.2%
